# Experimental data: article PMC10842602 (Bioorganic & medicinal chemistry, 2023)
# Changes are numbered by the printed parent chain.
# Legend:
# GABAA Cl– channels = settings: binding displacement assay; cited from earlier work
# [1] = test system: neurons from Kcnt1^L/L mice; settings: brain slices, 10 μM; cited from earlier work
# WT human SLACK [2] = molecular target: T1, WT human SLACK (Homo sapiens, UniProt Q5JUK3); assay: Whole-cell voltage-clamp electrophysiology, automated patch clamp; assay type: cell-based; settings: CRC, CHO cells expressing WT SLACK
# T1 sequence (Q5JUK3 1-1235 isoform Q5JUK3-3): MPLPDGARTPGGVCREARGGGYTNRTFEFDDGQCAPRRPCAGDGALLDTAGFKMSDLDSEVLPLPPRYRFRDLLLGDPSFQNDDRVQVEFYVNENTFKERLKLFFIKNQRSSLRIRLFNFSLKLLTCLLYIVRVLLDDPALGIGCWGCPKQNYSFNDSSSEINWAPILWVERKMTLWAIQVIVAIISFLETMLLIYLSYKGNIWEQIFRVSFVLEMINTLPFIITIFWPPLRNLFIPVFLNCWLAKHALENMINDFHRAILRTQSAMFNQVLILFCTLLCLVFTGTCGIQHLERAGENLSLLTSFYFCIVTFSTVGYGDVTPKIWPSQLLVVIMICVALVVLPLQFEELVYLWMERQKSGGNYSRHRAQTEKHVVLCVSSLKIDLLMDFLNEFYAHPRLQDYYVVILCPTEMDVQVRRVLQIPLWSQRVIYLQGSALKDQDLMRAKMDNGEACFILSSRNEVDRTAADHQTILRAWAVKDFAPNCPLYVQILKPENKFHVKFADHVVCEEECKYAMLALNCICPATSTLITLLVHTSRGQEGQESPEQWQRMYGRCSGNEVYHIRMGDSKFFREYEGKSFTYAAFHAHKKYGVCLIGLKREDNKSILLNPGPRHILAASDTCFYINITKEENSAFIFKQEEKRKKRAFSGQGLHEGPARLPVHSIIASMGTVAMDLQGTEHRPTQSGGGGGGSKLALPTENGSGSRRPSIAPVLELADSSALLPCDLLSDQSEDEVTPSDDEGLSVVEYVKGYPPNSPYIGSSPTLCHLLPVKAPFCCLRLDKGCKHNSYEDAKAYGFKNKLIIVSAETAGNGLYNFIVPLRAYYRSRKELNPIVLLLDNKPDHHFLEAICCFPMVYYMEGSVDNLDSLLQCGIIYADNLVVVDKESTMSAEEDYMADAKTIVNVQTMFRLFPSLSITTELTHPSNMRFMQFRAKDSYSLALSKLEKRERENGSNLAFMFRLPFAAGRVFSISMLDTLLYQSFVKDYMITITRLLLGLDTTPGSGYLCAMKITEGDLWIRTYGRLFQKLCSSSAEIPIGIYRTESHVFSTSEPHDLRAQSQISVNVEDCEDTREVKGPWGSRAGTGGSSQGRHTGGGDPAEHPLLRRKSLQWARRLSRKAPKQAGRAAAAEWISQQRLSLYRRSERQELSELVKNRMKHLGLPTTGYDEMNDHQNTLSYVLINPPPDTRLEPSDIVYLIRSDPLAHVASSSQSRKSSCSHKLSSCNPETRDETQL
# Summary of the method: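 CHO cells stably expressing wild-type human SLACK. Currents recorded in whole-cell voltage-clamp mode on an automated patch clamp platform. IC50 derived from concentration-response data for a selected subset of analogs.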
# WT human SLACK [3] = molecular target: T1, WT human SLACK; assay: Tl+ flux assay in HEK-293 cells stably expressing WT human SLACK; assay type: cell-based; settings: CRC; IC50 for compounds of mode Inh (also cells printed Inactive)
# Summary of the method: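 Stably transfected HEK-293 cells expressing wild-type human SLACK; thallium flux read-out. IC50 or EC50 taken from concentration-response curves, and each compound classed as inhibitor, activator or not active. Efficacy is the response amplitude at 30 μM test compound, as a percentage of the maximum response to a reference SLACK inhibitor (for inhibitors) or loxapine (for activators).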
# Maxi-K (Slo1 α1/β3) = Maxi-K (Slo1 α1/β3) (Homo sapiens, UniProt Q12791); assay: Tl+ flux assay in HEK-293 cells expressing Maxi-K; assay type: cell-based; settings: CRC
# Chain of Maxi-K (Slo1 α1/β3) (Q12791 whole entry, species assumed): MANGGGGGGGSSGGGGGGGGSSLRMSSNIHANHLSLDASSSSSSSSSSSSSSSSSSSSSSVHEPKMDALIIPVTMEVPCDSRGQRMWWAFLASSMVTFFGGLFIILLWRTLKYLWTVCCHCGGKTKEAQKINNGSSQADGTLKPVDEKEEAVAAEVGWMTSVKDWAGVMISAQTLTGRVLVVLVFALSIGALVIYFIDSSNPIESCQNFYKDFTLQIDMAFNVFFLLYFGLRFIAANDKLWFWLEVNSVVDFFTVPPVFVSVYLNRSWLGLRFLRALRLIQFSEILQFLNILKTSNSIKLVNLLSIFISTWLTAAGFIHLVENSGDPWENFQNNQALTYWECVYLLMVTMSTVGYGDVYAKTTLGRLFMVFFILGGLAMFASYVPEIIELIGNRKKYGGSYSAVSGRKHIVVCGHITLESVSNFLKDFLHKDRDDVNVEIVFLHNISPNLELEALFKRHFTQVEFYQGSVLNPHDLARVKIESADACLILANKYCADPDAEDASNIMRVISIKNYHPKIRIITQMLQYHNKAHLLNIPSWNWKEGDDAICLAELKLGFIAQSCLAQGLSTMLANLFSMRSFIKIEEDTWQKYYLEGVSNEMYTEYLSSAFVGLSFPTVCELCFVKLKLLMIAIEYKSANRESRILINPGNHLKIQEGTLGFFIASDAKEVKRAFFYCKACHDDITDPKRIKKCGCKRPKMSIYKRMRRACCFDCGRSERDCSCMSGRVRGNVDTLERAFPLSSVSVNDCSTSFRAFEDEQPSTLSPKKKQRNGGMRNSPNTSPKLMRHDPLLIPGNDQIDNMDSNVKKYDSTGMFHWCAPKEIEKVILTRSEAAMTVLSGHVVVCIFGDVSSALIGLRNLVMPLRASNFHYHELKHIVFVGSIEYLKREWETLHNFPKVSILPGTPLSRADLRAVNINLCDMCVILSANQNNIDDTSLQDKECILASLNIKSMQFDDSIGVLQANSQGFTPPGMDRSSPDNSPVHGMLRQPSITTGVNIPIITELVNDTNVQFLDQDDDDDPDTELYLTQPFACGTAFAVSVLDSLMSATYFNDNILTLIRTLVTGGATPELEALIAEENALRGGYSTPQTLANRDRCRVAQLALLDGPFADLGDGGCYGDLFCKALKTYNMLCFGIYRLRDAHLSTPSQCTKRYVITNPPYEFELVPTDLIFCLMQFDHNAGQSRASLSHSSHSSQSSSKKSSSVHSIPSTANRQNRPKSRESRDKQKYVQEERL
# Chain of Maxi-K (Slo1 α1/β3) (Q9NPA1 whole entry partner, species assumed): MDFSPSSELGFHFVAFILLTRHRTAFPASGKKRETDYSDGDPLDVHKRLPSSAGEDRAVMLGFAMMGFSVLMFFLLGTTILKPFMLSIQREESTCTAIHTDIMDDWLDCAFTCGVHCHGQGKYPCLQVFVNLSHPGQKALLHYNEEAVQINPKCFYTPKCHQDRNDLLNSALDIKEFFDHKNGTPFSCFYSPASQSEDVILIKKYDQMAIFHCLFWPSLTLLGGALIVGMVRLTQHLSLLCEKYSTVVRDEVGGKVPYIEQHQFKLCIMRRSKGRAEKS
# human A934T SLACK = molecular target: T2, human A934T SLACK (Homo sapiens, UniProt Q5JUK3, A915T); assay: Tl+ flux assay in HEK-293 cells expressing A934T SLACK; assay type: cell-based; settings: CRC
# T2 sequence (Q5JUK3 1-1235 isoform Q5JUK3-3 A934T): T1 sequence (Q5JUK3 1-1235 isoform Q5JUK3-3) with A934T
# [4] = Metabolic stability in mouse liver microsomes; assay type: in vitro ADME; settings: multiple time points
# hERG = hERG (Homo sapiens, UniProt Q12809); assay: Tl+ flux assay in HEK-293 stably expressing hERG; assay type: cell-based; settings: 10 μM concentration
# Chain of hERG (Q12809 whole entry): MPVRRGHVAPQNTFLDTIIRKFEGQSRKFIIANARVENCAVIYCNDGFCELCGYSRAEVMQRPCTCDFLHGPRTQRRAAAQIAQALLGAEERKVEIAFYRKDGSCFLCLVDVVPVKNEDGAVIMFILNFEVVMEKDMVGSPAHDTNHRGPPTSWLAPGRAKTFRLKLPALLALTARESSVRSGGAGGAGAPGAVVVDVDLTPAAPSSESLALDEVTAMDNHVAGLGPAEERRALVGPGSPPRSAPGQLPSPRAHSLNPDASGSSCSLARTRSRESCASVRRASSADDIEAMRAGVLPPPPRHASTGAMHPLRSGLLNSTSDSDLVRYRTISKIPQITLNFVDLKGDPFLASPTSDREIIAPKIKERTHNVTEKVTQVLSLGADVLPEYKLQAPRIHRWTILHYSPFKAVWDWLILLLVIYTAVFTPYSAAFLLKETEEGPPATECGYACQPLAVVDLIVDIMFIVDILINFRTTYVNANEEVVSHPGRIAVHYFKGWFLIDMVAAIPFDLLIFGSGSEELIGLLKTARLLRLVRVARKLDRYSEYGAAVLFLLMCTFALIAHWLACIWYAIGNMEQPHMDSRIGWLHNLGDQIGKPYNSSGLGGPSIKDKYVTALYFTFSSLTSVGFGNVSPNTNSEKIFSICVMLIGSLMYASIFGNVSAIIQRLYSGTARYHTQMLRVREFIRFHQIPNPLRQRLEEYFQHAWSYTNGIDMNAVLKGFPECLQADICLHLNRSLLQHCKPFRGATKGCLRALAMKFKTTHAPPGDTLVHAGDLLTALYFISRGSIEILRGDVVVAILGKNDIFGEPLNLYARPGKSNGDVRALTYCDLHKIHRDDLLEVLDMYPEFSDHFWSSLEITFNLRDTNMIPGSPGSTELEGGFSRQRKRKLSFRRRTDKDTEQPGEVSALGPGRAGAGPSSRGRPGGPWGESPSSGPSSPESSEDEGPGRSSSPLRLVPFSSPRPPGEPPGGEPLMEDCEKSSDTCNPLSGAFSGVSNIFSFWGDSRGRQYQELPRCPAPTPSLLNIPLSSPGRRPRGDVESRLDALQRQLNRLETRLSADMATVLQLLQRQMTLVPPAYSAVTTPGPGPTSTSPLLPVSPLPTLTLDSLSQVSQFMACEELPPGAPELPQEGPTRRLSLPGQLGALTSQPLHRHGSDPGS
smiles,measurement,setting,value
C[C@H](NC(=O)c1cc(C(F)(F)F)nn1C)c1nc(-c2ccnc(C(F)(F)F)c2)no1 [Compound 3],displacement at GABAA Cl– channels,GABAA Cl– channels,74%
same,firing in neurons,[1],significant reduction in the firing
"CCOc1ccccc1S(=O)(=O)N1CC(c2nc(-c3ccsc3)no2)C1 [Compound 5, 5-(1-((2-Ethoxyphenyl)sulfonyl)azetidin-3-yl)-3-(thiophen-3-yl)-1,2,4-oxadiazole]",IC50 (whole-cell EP),WT human SLACK [2],submicromolar potency
same,IC50 / EC50,WT human SLACK [3],2.1 µM
same,Maxi-K (Slo1 α1/β3) IC50,Maxi-K (Slo1 α1/β3),inactive
"CCOc1ccccc1S(=O)(=O)N1CC(c2nc(-c3ccc(F)cc3Cl)no2)C1 [Compound 58, 3-(2-Chloro-4-fluorophenyl)-5-(1-((2-ethoxyphenyl)sulfonyl)azetidin-3-yl)-1,2,4-oxadiazole]",IC50 (whole-cell EP),WT human SLACK [2],submicromolar potency
same,IC50 / EC50,WT human SLACK [3],2.1 µM
same,Maxi-K (Slo1 α1/β3) IC50,Maxi-K (Slo1 α1/β3),inactive
"CCOc1ccccc1S(=O)(=O)N1CC(c2nc(-c3ccc(F)s3)no2)C1 [Compound 60, 5-(1-((2-Ethoxyphenyl)sulfonyl)azetidin-3-yl)-3-(5-fluorothiophen-2-yl)-1,2,4-oxadiazole]",IC50 (whole-cell EP),WT human SLACK [2],submicromolar potency
same,IC50 / EC50,WT human SLACK [3],4.8 µM
same,A934T IC50,human A934T SLACK,submicromolar potency
same,Maxi-K (Slo1 α1/β3) IC50,Maxi-K (Slo1 α1/β3),inactive
"[2H]C([2H])([2H])C([2H])([2H])Oc1ccccc1S(=O)(=O)N1CC(c2nc(-c3ccc(F)cc3)no2)C1 [Compound 109, 5-(1-((2-(Ethoxy-d5)phenyl)sulfonyl)azetidin-3-yl)-3-(4-fluorophenyl)-1,2,4-oxadiazole]",IC50 / EC50,WT human SLACK [3],5.4 µM
same,Maxi-K (Slo1 α1/β3) IC50,Maxi-K (Slo1 α1/β3),inactive
"O=S(=O)(c1ccccc1OCC(F)(F)F)N1CC(c2nc(-c3ccc(F)cc3)no2)C1 [Compound 113, 3-(4-Fluorophenyl)-5-(1-((2-(2,2,2-trifluoroethoxy)phenyl)sulfonyl)azetidin-3-yl)-1,2,4-oxadiazole]",IC50 / EC50,WT human SLACK [3],8.8 µM
same,Maxi-K (Slo1 α1/β3) IC50,Maxi-K (Slo1 α1/β3),inactive
"O=S(=O)(c1cccc2c1OCCC2)N1CC(c2nc(-c3ccc(F)cc3)no2)C1 [Compound 119, 5-(1-(chroman-8-ylsulfonyl)azetidin-3-yl)-3-(4-fluorophenyl)-1,2,4-oxadiazole]",IC50 / EC50,WT human SLACK [3],8.7 µM
same,Maxi-K (Slo1 α1/β3) IC50,Maxi-K (Slo1 α1/β3),inactive
"O=S(=O)(c1cccc2cccnc12)N1CC(c2nc(-c3ccc(F)cc3)no2)C1 [Compound 121, 3-(4-Fluorophenyl)-5-(1-(quinolin-8-ylsulfonyl)azetidin-3-yl)-1,2,4-oxadiazole]",IC50 / EC50,WT human SLACK [3],7.4 µM
same,Maxi-K (Slo1 α1/β3) IC50,Maxi-K (Slo1 α1/β3),inactive
same,predicted hepatic clearance (CLHEP),[4],75 mL/min/kg
"Cc1ccc2cccc(S(=O)(=O)N3CC(c4nc(-c5ccc(F)cc5)no4)C3)c2n1 [Compound 122, 3-(4-Fluorophenyl)-5-(1-((2-methylquinolin-8-yl)sulfonyl)azetidin-3-yl)-1,2,4-oxadiazole]",IC50 (whole-cell EP),WT human SLACK [2],submicromolar potency
same,IC50 / EC50,WT human SLACK [3],1.1 µM
same,A934T IC50,human A934T SLACK,submicromolar potency
same,Maxi-K (Slo1 α1/β3) IC50,Maxi-K (Slo1 α1/β3),inactive
same,hERG activity,hERG,inactive
